ChEMBL document CHEMBL5038647, “Elastase Inhibitor Cyclotheonellazole A: Total Synthesis and In Vivo Biological Evaluation for Acute Lung Injury” (J Med Chem, 2022)
Values joined by “and” are separate entries in the source; they are usually repeats but may differ in a detail not shown here. Equal values may be shown once. Active and inactive are the calls of the source. No cut-off for these calls is given here. *1 amine or outer side, *2 acyl side, *3 side chain or, on linkers, in order; H or OH if unused. Where a SMILES comes first, the peptide text is derived from it. Bridges are numbered along the chain shown (N, C = ends). [ ]: non-standard residue; d: D form. The star is where a group is joined. X2 = O=C(/C=C/c1csc([C@H](Cc2ccc(O)cc2)N[*:1])n1)[*:2]; X1 = CC[C@H](C)[C@H](N[*:1])C(=O)C(=O)[*:2]; X3 = CC[C@H](C)[C@H](N[*:1])C(O)C(=O)[*:2]; Benzoyl(4-OH) = O=C(c1ccc(O)cc1)*; Cya = N[C@@H](CS(=O)(=O)O)C(=O)O; MeOSuc = COC(=O)CCC(=O)*; Nva = CCC[C@H](N)C(=O)O; Dap = NC[C@H](N)C(=O)O; CH2Cl = ClC*

Key:
[1] = Inhibition of porcine pancreatic elastase incubated for 40 mins in presence of DQ elastin substrate by fluorescence multiwell plate reader; design: species or system Sus scrofa
Procedure, shortened: (§1)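 Fluorescence elastase assay with DQ elastin substrate at 25 μg/mL and either porcine pancreatic elastase at 0.4 U/mL or human neutrophil elastase at 0.2 U/mL. Enzyme, substrate and increasing inhibitor concentrations were incubated 40 min at rt in the dark, then read at ex 485/em 535 nm. Each experiment was run three times; paired Student's t test against controls.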

[2] = Inhibition of elastase (unknown origin); design: species or system Homo sapiens
Procedure, shortened: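 EnzChek kit, DQ elastin substrate 25 μg/mL with porcine pancreatic elastase 0.4 U/mL or human neutrophil elastase 0.2 U/mL. Increasing inhibitor concentrations, 40 min at room temperature in the dark. Fluorescence read at ex 485/em 535 nm. Three repeats; paired Student's t test against controls.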

[3] = test system: Mus musculus; test: Antiinflammatory activity against bleomycin-induced acute lung injury C57BL/6 mouse model assessed as reduction in lung edema by measuring reduction in lung wet/dry ratio at 30 mg/kg, ip administered for upto 5 days relative to control; type: functional, organism-based; details: time day <=5
Procedure, shortened: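 Same BLM model: C57BL/6J males, intratracheal BLM 4 mg/kg, then 30 mg/kg ip daily up to 5 days in 10% DMSO/90% saline, sacrifice day 6, n = 8 per group. Left lungs were weighed immediately, dried at 78 °C for 48 h to stable weight and reweighed to give the wet/dry ratio. Dead animals were excluded.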

[4] = test system: Mus musculus; test: Antiinflammatory activity against bleomycin-induced acute lung injury C57BL/6 mouse model assessed as fold reduction in lung edema by measuring thickness of the alveolar deterioration at 30 mg/kg, ip administered for upto 5 days by HE-staining relative to control; type: functional; details: time day <=5
Procedure, shortened: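 Male C57BL/6J mice, 8 weeks old, n = 8/group. ALI induced by intratracheal BLM (4 mg/kg, in 0.1 mL saline) under chloral hydrate anaesthesia; sham controls got saline. Drug given ip at 30 mg/kg in 10% DMSO/90% saline daily for up to 5 days. Sacrifice on day 6; right lung formalin-fixed, 4 μm HE sections, three images per lung, blinded histologist scoring; dead animals excluded.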

[5] = test system: Mus musculus; test: Antiinflammatory activity against bleomycin-induced acute lung injury C57BL/6 mouse model assessed as reduction in pathological changes in lung at 30 mg/kg, ip administered for upto 5 days by HE-staining based assay; type: functional, organism-based; details: time day <=5
Procedure, shortened: (§2)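 Male C57BL/6J mice, 8 weeks old, n = 8 per group, anaesthetised with chloral hydrate. ALI was induced by intratracheal BLM 4 mg/kg in 0.1 mL saline; controls received saline. Drug was given at 30 mg/kg ip daily for up to 5 days in 10% DMSO/90% saline (vehicle alone for controls), with sacrifice on day 6. Right lungs were formalin-fixed, sectioned at 4 μm and HE-stained. A histologist scored three images per lung blind; dead animals were excluded.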

[6] = test system: Mus musculus; test: Antiinflammatory activity against bleomycin-induced acute lung injury C57BL/6 mouse model assessed as reduction in inflammatory cell infiltration in lung at 30 mg/kg, ip administered for upto 5 days by HE-staining based assay; type: functional, organism-based; details: time day <=5; procedure, shortened: as §2
[7] = Inhibition of elastase (unknown origin) at 1.25 uM by fluorescence microtiter plate method relative to control; details: Homo sapiens
Procedure, shortened: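 Single-concentration screen: elastin substrate and elastase were incubated with test compounds at 1.25 μM in the EnzChek fluorescence elastase format (40 min, rt). Activity was read against controls, with three repeats.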

[8] = species on record: Homo sapiens; test: Inhibition of elastase (unknown origin) at 2.5 uM by fluorescence microtiter plate method relative to control
Procedure, shortened: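 Elastin substrate plus elastase incubated with a single inhibitor level (reference inhibitor MeOSu-AAPV-CMK at 2.5 μM, others at 1.25 μM). EnzChek DQ elastin fluorescence, ex 485/em 535 nm, 40 min at room temperature. Three repeats.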

[9] = Cytotoxicity against human 293T/ACE2 cells assessed as reduction in cell viability upto 100 uM incubated for 24 hrs by CCK-8 assay; type: toxicity, cell-based; details: 293t/ace2, 24 h
Procedure, shortened: (§3)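 Cells (ACE2-overexpressing 293T stable line or BEAS-2B lung epithelial) were seeded at 1 × 10^4 per well and left about 12 h to adhere. They were exposed to graded compound concentrations for 24 h. CCK-8 was added and incubated 2 h at 37 °C, then OD450 read. Viability was expressed as percentage; IC50 was computed.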

[10] = biological target: T1, Neutrophil elastase (Homo sapiens, UniProt P08246); test: Inhibition of human neutrophil elastase; procedure, shortened: as §1
T1 sequence (P08246 whole entry): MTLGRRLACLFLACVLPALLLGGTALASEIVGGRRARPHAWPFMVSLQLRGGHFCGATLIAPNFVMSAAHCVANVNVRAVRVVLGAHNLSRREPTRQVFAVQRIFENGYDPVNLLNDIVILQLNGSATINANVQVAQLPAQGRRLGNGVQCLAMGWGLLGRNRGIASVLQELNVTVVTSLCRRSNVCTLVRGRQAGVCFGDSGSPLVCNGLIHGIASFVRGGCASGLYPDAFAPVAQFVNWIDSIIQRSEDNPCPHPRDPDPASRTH

[11] = test system: BEAS-2B; test: Cytotoxicity against human BEAS-2B cells assessed as reduction in cell viability upto 100 uM incubated for 24 hrs by CCK-8 assay; type: toxicity, cell-based; procedure, shortened: as §3
[12] = biological target: T1, Neutrophil elastase; test: Inhibition of human neutrophil elastase incubated for 40 mins in presence of DQ elastin by fluorescence microtiter plate method

| SMILES | IC50 [1] [nM] | Activity [3] | fold change (FC) [4] | Activity [5] | Activity [6] | inhibition [7] | other results |
| --- | --- | --- | --- | --- | --- | --- | --- |
| CC(C)(C)C(=O)Oc1ccc(S(=O)(=O)Nc2ccccc2C(=O)NCC(=O)O)cc1 | 2960 | Active | 1 | Active | Active |  | IC50 [2]: 44 nM |
| CCC[C@@H]1NC(=O)[C@@H](NC(=O)[C@H](C)NC(=O)CNC(=O)c2ccc(O[Si](C)(C)C(C)(C)C)cc2)CNC(=O)[C@H](CS(=O)(=O)O)NC(=O)/C=C/c2csc(n2)[C@H](Cc2ccc(O[Si](C)(C)C(C)(C)C)cc2)NC(=O)C(=O)[C@H]([C@@H](C)CC)NC1=O |  |  |  |  |  | 46.6% |  |
| COC(=O)CCC(=O)N[C@@H](C)C(=O)N[C@@H](C)C(=O)N1CCC[C@H]1C(=O)N[C@H](C(=O)CCl)C(C)C (MeOSuc-AAPV-CH2Cl) |  |  |  |  |  |  | inhibition [8]: 23.2% |
| CCC[C@@H]1NC(=O)[C@@H](NC(=O)[C@H](C)NC(=O)CNC(=O)c2ccc(O)cc2)CNC(=O)[C@H](CS(=O)(=O)[O-])NC(=O)/C=C/c2csc(n2)[C@H](Cc2ccc(O)cc2)NC(=O)C(=O)[C@H]([C@@H](C)CC)NC1=O.[Na+] ({Benzoyl(4-OH)}-GA[Dap][Nva][X1][X2][Cya]; lactam 3-C) | 114 | Active | 1 | Active | Active | 3.6% and 3.8% | Activity [9]: Non-Toxic; IC50 [10]: 0.034 nM; Activity [11]: Non-Toxic; IC50 [12]: 321 nM |
| CCC[C@@H]1NC(=O)[C@@H](NC(=O)[C@H](C)NC(=O)CNC(=O)c2ccc(O)cc2)CNC(=O)[C@H](CS(=O)(=O)O)NC(=O)/C=C/c2csc(n2)[C@H](Cc2ccc(O)cc2)NC(=O)C(O)[C@H]([C@@H](C)CC)NC1=O (some centres undefined) ({Benzoyl(4-OH)}-GA[Dap][Nva][X3][X2][Cya]; lactam 3-C) |  |  |  |  |  | 94% |  |
